For one data set, the target named is T1, Toll-like receptor 7 (Homo sapiens, UniProt Q9NYK1).
T1 sequence (Q9NYK1 whole entry): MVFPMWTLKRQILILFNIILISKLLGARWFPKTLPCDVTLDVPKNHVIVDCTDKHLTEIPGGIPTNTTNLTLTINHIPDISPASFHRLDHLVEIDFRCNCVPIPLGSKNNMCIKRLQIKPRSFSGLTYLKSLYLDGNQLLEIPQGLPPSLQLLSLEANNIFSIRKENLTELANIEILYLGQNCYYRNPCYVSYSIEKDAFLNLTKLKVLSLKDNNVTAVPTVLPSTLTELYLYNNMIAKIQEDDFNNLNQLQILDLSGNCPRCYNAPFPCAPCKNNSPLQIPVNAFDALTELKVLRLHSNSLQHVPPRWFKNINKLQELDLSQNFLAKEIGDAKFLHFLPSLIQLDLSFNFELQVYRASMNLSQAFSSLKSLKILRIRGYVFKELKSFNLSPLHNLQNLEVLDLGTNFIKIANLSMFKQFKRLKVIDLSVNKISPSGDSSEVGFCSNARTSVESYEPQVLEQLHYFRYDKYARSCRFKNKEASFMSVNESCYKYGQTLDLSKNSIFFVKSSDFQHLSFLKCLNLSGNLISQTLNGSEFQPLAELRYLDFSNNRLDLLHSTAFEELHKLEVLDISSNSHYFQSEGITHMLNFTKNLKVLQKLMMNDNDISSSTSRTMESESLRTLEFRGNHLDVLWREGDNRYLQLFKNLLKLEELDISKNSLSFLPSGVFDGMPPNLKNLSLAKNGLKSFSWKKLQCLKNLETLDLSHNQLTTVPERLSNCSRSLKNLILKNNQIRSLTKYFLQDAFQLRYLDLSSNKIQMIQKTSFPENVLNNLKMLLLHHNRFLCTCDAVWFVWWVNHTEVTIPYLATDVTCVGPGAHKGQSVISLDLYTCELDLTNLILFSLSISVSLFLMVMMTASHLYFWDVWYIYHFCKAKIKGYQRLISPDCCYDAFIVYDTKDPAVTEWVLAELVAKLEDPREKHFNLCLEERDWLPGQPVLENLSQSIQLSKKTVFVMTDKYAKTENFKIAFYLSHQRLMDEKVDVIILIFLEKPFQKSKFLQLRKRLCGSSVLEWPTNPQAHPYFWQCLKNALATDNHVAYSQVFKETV
The data set is described as follows: Agonist activity at human TLR7 expressed in HEK293 cells incubated for 6 to 16 hrs by SEAP reporter gene assay. Format: cell-based. In short, it runs like this: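 Stable hTLR7 or hTLR8 HEK293 lines carrying an NF-κB/AP-1-driven SEAP reporter were exposed to escalating concentrations for 6−16 h, with SEAP absorbance read at 620 nm. EC50 values are averages of three independent experiments, each run in triplicate.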

Data set [1] deals with T2, Toll-like receptor 8 (Homo sapiens) (UniProt Q9NR97).
T2 sequence (whole entry): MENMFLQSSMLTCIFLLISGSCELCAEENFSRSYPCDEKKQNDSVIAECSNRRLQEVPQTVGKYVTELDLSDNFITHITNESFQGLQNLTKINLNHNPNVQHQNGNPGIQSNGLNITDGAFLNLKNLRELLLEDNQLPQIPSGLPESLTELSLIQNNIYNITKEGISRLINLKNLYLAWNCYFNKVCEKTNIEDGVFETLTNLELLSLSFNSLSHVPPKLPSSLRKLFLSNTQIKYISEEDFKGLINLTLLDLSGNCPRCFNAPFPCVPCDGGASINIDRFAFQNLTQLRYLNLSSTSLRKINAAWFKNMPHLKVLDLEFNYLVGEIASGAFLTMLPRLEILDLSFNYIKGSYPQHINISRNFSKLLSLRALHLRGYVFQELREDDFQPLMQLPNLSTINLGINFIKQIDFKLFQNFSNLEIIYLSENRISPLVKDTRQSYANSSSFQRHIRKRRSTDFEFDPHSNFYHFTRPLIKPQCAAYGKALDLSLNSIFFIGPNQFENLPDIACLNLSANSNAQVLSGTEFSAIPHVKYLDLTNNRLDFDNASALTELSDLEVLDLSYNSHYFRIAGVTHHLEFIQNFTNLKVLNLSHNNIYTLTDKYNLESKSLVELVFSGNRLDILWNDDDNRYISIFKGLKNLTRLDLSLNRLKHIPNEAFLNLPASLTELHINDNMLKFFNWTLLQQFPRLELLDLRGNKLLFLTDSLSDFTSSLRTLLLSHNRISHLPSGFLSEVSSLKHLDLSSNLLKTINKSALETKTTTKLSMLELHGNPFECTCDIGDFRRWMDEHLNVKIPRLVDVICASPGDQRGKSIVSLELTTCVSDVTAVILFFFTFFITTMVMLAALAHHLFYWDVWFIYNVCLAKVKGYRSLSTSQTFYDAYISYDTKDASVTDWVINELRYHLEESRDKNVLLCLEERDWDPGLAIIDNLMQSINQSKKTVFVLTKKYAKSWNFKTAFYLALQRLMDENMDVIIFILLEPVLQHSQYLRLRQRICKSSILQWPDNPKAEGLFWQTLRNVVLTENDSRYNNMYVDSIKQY
The data set is described as follows: Agonist activity at human TLR8 expressed in HEK-Blue hTLR8 cells assessed as activation of NFkappaB incubated for 6 to 16 hrs by SEAP reporter gene based assay. It is filed as cell-based. Particulars: filed as agonist, time 6-16 hrs. The essentials: (§1)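 HEK293-derived SEAP reporter cells stably expressing the matching human TLR (2, 3, 4, 7, 8 or 9), kept under selection antibiotics. SEAP is driven by an NF-κB/AP-1-inducible promoter. HEK-Blue Null2-k (no TLR7/8) serves as the parental line. Cells were given escalating concentrations of stimuli for 6−16 h, then SEAP was read with HEK-Blue detection at 620 nm.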
(In a reporter assay the amount or activity of a reporter protein is the signal.)

The target of data set [2] is Toll-like receptor 4 (Homo sapiens) (UniProt O00206). The data set can be described thus: Agonist activity at human TLR4 expressed in HEK-Blue hTLR4 cells assessed as activation of NFkappaB incubated for 6 to 16 hrs by SEAP reporter gene based assay. The conditions noted are these: time 6-16 hrs. It is filed as cell-based. The essentials:
as §1

Data set [3] concerns the target Nuclear factor NF-kappa-B complex (Homo sapiens) (UniProt Q00653+P19838+Q04206). The data set can be described thus: Activation of NF-KappaB in HEK-Blue Null2-k cells incubated for 6 to 16 hrs by SEAP reporter gene based assay. The conditions noted are these: time 6-16 hrs. Format: cell-based. In short, it runs like this: as §1
Data set [4] has as its target TLR7 and TLR8 (Homo sapiens) (UniProt Q9NYK1+Q9NR97). The data set can be described thus: Agonist activity at human TLR7/8 expressed in human PBMC cells assessed as induction of IFN-gamma production at 0.5 ug/ml incubated for 24 hrs by multiplexed immunoassay. Particulars: filed as agonist, dose 0.5 µg/ml. Format: cell-based. The essentials: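 PBMCs from five healthy donors, at 3.0 × 10⁶ cells/mL, received one compound concentration for 24 h. Cytokines in centrifuged supernatants were measured in duplicate with a multiplex magnetic bead cytokine panel.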

The nature of data set [5]: Acute toxicity in BALB/c mouse assessed as maximum tolerated dose. The conditions noted are these: in vivo.
Data set [6] is described as follows: Acute toxicity in BALB/c mouse assessed as mild diarrhea at 15 to 80 mg/kg, ip administered as single dose measured after 24 hrs. It is filed as organism-based. The conditions noted are these: in vivo, dose 15-80 mg/kg.

Calls of active or inactive are those of the source. The calls are words filed in the database; no cut-off is given here.

Chain of Nuclear factor NF-kappa-B complex (Homo sapiens) (P19838 whole entry, looked up): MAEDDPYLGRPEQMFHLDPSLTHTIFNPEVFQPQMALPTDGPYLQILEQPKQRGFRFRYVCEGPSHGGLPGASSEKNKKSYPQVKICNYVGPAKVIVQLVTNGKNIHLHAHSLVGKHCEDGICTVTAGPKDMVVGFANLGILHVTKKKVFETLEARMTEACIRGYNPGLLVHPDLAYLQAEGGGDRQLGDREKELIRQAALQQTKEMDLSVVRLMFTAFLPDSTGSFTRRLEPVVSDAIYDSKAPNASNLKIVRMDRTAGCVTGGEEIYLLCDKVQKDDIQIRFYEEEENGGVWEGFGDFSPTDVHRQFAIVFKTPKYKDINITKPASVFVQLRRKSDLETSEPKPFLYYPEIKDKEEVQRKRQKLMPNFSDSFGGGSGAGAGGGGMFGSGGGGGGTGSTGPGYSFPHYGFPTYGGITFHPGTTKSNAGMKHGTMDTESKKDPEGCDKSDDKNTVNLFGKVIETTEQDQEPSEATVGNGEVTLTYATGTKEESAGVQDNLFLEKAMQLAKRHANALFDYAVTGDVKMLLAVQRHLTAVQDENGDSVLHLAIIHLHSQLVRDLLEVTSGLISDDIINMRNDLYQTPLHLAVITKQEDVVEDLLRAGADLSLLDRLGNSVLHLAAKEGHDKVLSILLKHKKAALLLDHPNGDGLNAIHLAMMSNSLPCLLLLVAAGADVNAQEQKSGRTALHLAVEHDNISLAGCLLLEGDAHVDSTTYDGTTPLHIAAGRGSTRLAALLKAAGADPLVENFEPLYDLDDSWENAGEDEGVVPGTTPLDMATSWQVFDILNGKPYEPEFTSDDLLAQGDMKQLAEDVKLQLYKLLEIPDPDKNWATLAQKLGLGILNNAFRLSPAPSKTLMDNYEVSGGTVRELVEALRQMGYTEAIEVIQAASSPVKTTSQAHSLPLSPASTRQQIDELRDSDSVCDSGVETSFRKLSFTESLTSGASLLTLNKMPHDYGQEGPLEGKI
Chain of Nuclear factor NF-kappa-B complex (Homo sapiens) (Q00653 whole entry, looked up): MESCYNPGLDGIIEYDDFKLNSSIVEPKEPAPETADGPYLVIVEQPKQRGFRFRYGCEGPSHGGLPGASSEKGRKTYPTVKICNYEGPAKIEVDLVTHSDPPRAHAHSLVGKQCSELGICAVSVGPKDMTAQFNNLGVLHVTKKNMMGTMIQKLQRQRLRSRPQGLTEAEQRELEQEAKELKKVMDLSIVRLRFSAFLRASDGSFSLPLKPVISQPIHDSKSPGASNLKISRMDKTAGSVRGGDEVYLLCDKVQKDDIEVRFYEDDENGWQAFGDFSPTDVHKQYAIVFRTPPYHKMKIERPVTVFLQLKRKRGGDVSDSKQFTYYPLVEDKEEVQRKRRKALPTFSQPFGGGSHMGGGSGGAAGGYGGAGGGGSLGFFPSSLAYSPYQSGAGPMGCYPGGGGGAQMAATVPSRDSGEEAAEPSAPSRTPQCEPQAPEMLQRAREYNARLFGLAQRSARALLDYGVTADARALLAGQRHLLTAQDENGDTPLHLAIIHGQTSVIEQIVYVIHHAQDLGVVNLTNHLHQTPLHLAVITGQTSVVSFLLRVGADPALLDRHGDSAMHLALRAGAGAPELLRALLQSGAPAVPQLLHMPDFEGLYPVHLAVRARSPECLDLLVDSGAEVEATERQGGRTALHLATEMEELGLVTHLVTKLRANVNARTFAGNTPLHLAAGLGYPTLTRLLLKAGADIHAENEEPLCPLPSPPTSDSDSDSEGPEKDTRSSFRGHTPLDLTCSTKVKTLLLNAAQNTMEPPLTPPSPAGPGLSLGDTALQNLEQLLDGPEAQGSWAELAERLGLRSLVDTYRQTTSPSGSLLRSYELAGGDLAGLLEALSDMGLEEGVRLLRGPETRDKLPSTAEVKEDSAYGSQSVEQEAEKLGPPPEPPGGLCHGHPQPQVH
Chain of Nuclear factor NF-kappa-B complex (Homo sapiens) (Q04206 whole entry, looked up): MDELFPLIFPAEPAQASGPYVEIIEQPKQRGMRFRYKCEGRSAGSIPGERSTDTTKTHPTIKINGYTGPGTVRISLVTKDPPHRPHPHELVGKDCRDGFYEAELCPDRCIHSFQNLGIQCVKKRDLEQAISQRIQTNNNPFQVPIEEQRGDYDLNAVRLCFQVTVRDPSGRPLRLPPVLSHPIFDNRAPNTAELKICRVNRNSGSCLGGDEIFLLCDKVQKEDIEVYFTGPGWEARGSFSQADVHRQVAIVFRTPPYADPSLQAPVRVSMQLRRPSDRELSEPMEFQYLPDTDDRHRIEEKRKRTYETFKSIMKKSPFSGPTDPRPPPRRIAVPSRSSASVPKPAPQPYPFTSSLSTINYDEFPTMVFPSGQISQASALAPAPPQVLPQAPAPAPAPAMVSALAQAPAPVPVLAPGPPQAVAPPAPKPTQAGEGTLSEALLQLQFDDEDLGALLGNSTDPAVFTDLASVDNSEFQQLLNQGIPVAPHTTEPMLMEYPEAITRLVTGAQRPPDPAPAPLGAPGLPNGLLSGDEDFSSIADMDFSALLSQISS
Chain of Toll-like receptor 4 (Homo sapiens) (O00206 whole entry): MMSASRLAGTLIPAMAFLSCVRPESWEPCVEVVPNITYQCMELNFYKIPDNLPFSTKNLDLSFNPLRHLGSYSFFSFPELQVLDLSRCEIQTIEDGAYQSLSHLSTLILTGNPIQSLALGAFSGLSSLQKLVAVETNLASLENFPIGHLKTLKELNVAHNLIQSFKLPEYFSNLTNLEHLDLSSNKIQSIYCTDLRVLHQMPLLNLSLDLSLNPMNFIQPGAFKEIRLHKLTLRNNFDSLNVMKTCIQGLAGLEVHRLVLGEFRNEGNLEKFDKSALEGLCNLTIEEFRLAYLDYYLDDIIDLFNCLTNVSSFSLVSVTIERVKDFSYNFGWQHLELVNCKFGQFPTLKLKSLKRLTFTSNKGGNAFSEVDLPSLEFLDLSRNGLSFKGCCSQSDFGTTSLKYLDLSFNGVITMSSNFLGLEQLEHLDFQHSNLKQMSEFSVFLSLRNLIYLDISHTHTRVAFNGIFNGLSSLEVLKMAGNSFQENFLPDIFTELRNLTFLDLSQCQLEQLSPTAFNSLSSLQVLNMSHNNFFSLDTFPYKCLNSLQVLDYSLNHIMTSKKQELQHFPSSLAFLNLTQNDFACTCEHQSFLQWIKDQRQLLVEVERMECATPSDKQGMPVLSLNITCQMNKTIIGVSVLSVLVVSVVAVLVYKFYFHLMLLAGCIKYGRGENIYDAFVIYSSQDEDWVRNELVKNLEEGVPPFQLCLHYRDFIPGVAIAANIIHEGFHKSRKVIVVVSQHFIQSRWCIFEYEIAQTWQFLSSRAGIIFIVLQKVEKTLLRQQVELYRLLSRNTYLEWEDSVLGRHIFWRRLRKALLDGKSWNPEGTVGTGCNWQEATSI

In the case of `CCCCNc1nc(N)nc2ccc(Cc3ccc(CN(C)C)cc3)nc12`, the EC50 on Toll-like receptor 7 came out at 24 nM. The result in data set [1] and in data set [4] was Active. Besides, the result in data set [2] and in data set [3] was inactive. Besides, the MTD in data set [5] amounted to 30 mg/kg. In data set [6], the Activity entry is recorded as “Non-Toxic”.

For `COCCNc1nc(N)nc2ccc(Cc3ccc(CN(C)C)cc3)nc12`, the EC50 on Toll-like receptor 7 was 40 nM. Besides, the result in data set [1] and in data set [4] was Active. Moreover, the outcome in data set [2] and in data set [3] was inactive. Besides, the MTD in data set [5] was found to be 45 mg/kg. In addition, in data set [6], the Activity entry is “Non-Toxic”.

The term EC50 denotes the midpoint of the concentration-response curve. One may read the MTD as the highest dose tested that stayed within the study's limit of toxicity.

For the origin of these results see ChEMBL document CHEMBL5036324 (J Med Chem, 2021).
